Measured values: ChEMBL document CHEMBL1938389, “Jadomycins derived from the assimilation and incorporation of norvaline and norleucine” (J Nat Prod, 2011)
The source made the active and inactive calls. The rule behind the calls is not given here.

Key:
[1] = Cytotoxicity against human NCI60 cells; assay type: functional
Method in brief: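 NCI 60-cell-line screen covering leukemia, NSCLC, colon, CNS, melanoma, ovarian, renal, prostate and breast lines. Five doses spanning 5 log10, top concentration 32 μM. Percent growth and mean optical density measured per NCI protocol. OD plotted against concentration to give GI50, TGI and LC50, reported as median (range) over up to 59 lines.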

Salmonella typhimurium = test: Antimicrobial activity against Salmonella enterica Typhimurium C587 by CLSI method; assay type: functional, organism-based; conditions: Salmonella enterica subsp. enterica serovar Typhimurium
Method in brief: (§1)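 Broth MIC determination following Clinical and Laboratory Standards Institute methods. Panel: Gram-positive S. aureus C622, MRSA C623, S. epidermidis C960, B. subtilis C971, E. faecalis C625; Gram-negative S. enterica Typhimurium C587, E. coli C498, P. aeruginosa H187. Activity read as minimum inhibitory concentration.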

Escherichia coli = test: Antimicrobial activity against Escherichia coli C498 by CLSI method; assay type: functional, organism-based; method in brief: as §1
Pseudomonas aeruginosa = test: Antimicrobial activity against Pseudomonas aeruginosa H187 by CLSI method; assay type: functional, organism-based; method in brief: as §1
[2] = system: Staphylococcus epidermidis; test: Antimicrobial activity against Staphylococcus epidermidis C960 by CLSI method; assay type: functional; method in brief: as §1
Staphylococcus aureus = test: Antimicrobial activity against methicillin-resistant Staphylococcus aureus isolate C623 by CLSI method; assay type: functional
Nucleic Acid [3] = test: Binding affinity to Escherichia coli pUC19 DNA assessed as relaxation of supercoiled DNA at 100 uM by agarose gel electrophoresis; assay type: nucleic-acid assay
Method in brief: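 DNA in 10 mM Tris-Cl pH 8.5, diluted into Tris pH 7.4 (final 5 mM) and NaCl (final 50 mM). Jadomycin added without copper; volume 20 μL; 2 h at 37 °C. Quenched with loading buffer, electrophoresed on 1% agarose containing ethidium bromide (0.75 μg mL−1), 30 min at 8 V cm−1 in 1× TAE. UV visualization.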

Nucleic Acid [4] = test: Binding affinity to Escherichia coli pUC19 DNA assessed as relaxation of supercoiled DNA at 0.1 to 100 uM by agarose gel electrophoresis in presence of Cu ions; assay type: nucleic-acid assay
Method in brief: (§2)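 DNA supplied in 10 mM Tris-Cl pH 8.5, diluted into Tris pH 7.4 (final 5 mM) plus NaCl (final 50 mM). Jadomycins premixed 1:1 with Cu(OAc)2 added; final volume 20 μL. Incubated 2 h at 37 °C, quenched with loading buffer, run on 1% agarose with ethidium bromide (0.75 μg mL−1), 30 min at 8 V cm−1 in 1× TAE. Bands visualized by UV transillumination.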

Nucleic Acid [5] = test: Binding affinity to Escherichia coli pUC19 DNA assessed as relaxation of supercoiled DNA by agarose gel electrophoresis in presence of Cu ions; assay type: nucleic-acid assay; method in brief: as §2

Structure (SMILES) | GI50 [1] [µM] | LC50 [1] [µM] | TGI [1] [µM] | Activity (Salmonella typhimurium) | Activity (Escherichia coli) | Activity (Pseudomonas aeruginosa) | MIC [2] [µg/mL] | MIC (Staphylococcus aureus) [µg/mL] | Activity (Nucleic Acid [3]) | Activity (Nucleic Acid [4]) | EC50 (Nucleic Acid [5]) [µM]
CCC[C@@H]1C(=O)OC2c3cc(C)cc(O)c3C3=C(C(=O)c4c(O[C@H]5C[C@@H](O)[C@@H](O)[C@H](C)O5)cccc4C3=O)N21 (mixture of isomers) | 4.9 | 19 | 10 | inactive | inactive | inactive | 4 | 32 | inactive | Dose-dependent effect | 86
CCCC[C@@H]1C(=O)OC2c3cc(C)cc(O)c3C3=C(C(=O)c4c(O[C@H]5C[C@@H](O)[C@@H](O)[C@H](C)O5)cccc4C3=O)N21 (mixture of isomers) | 4.2 | 18 | 8.7 | inactive | inactive | inactive | 4 | 32 | inactive | Dose-dependent effect | 144
